Reference: ChEMBL document CHEMBL1143154, “Discovery of potent LPA2 (EDG4) antagonists as potential anticancer agents” (Bioorg Med Chem Lett, 2008)

Columns and labels:
[1] = biological target: T1, Lysophosphatidic acid receptor 2 (Homo sapiens, UniProt Q9HBW0); assay: Antagonist activity at LPA2 expressed in RH7777 cells with Gi4-protein and aequorin by calcium mobilization assay; assay type: functional, cell-based
How it was run: (§1)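 Rat hepatoma RH7777 cells transiently transfected with aequorin, chimeric Gi4-protein and the LPA receptor subtype (LPA1, LPA2 or LPA3). Inhibition of LPA-induced receptor activation read as Ca2+ flux by flash luminescence in 384-well format; IC50 in μM, n = 2.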

[2] = biological target: T2, Lysophosphatidic acid receptor 3 (Homo sapiens, UniProt Q9UBY5); assay: Antagonist activity at LPA3 expressed in RH7777 cells with Gi4-protein and aequorin by calcium mobilization assay; assay type: functional, cell-based; how it was run: as §1
T2 sequence (Q9UBY5 whole entry): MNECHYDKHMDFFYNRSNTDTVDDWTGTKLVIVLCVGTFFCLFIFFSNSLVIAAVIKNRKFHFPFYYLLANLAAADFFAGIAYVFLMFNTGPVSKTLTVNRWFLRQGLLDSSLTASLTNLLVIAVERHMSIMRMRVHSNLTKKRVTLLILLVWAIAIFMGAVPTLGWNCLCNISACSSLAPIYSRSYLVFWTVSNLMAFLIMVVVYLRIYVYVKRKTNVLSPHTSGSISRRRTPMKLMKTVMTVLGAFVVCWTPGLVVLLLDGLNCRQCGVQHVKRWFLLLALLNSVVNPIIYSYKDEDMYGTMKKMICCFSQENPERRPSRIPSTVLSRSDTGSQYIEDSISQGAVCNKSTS

[3] = biological target: Lysophosphatidic acid receptor 1 (Homo sapiens, UniProt Q92633); assay: Antagonist activity at LPA1 expressed in RH7777 cells with Gi4-protein and aequorin by calcium mobilization assay; assay type: functional, cell-based; how it was run: as §1
[4] = biological target: T1, Lysophosphatidic acid receptor 2; assay: Antagonist activity at LPA2 assessed as inhibition of LPA-induced Ca2+ flux; assay type: functional; how it was run: as §1
[5] = biological target: T1, Lysophosphatidic acid receptor 2; assay: Inhibition of LPA2-mediated Erk activation in human HCT116 assessed as inhibition of LPA-induced erk phosphorylation
How it was run: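 HCT-116 cells at 90% confluence serum-starved 2 h, preincubated with compound at various concentrations 1 h at 37 °C, then stimulated with LPA 3 μM (HGF 30 ng/ml as counter-stimulus) for 12 min at 37 °C. Cells fixed, permeabilized, blocked 2 h; in-cell Western detection of p-Erk and total Erk simultaneously, p-Erk normalized to total Erk per well.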

HCT-116 = assay: Inhibition of LPA-induced proliferation of human HCT116 cells after 24 hrs; assay type: functional, cell-based
How it was run: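 HCT-116 cells at 5000 cells/well in serum-free DMEM with 0.11% BSA. Test compound added at various concentrations, then LPA at a final 3 μM (HGF at a final 30 ng/ml as comparison stimulus). After 24 h incubation, viable cells measured by CellTiter-Glo luminescence.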

Chain of Lysophosphatidic acid receptor 1 (Q92633 whole entry): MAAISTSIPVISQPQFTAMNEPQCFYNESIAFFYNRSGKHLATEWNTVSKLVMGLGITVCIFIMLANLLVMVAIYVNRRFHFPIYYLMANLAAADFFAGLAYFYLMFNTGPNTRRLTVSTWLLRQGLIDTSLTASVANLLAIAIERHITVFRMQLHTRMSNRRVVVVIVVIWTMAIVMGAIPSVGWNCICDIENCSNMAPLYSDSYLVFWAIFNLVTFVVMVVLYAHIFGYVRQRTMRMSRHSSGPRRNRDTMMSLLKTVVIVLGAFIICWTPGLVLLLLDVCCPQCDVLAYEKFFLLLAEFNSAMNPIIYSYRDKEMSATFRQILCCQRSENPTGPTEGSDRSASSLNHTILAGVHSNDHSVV
T1 sequence (Q9HBW0 whole entry): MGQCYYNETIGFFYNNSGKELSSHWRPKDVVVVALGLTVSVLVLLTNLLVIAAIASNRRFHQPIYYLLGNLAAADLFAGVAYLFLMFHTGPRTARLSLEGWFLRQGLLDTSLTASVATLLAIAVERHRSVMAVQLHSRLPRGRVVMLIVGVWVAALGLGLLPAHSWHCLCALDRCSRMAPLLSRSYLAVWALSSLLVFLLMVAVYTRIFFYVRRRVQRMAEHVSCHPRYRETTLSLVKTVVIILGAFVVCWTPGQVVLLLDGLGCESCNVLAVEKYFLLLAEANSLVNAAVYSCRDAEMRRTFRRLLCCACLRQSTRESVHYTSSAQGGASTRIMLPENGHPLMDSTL

IC50 [1]	SMILES	also measured
3200 nM	COc1ccccc1N1CCN(C[C@H](C)Nc2nc(C3CC3)nc3ccccc23)CC1	–
260 nM	Cc1ccccc1N1CCN(C[C@H](C)Nc2ncnc3c(C)csc23)CC1	IC50 [2]: > 50 µM; IC50 [3]: > 50 µM
> 30000 nM	COc1ccccc1N1CCN(CC(C)(C)Nc2nc(C(F)(F)F)nc3ccccc23)CC1	–
> 30000 nM	COc1ccccc1N1CCN(CCNc2nc(C(F)(F)F)nc3ccccc23)CC1	–
> 30000 nM	COc1ccccc1N1CCN(C[C@@H](C)Nc2nc(C(F)(F)F)nc3ccccc23)CC1	–
1300 nM	COc1ccccc1N1CCN(C[C@H](C)Nc2nc(C(F)(F)F)nc3ccccc23)CC1	–
730 nM	Cc1ccccc1N1CCN(C[C@H](C)Nc2nc(C(F)(F)F)nc3ccccc23)CC1	–
> 30000 nM	CC[C@@H](CN1CCN(c2ccccc2OC)CC1)Nc1nc(C(F)(F)F)nc2ccccc12	–

The remaining lines, values behind:

SMILES	IC50 [1]	also measured
Cc1noc(-c2ccccc2)c1NC(=O)OC(C)c1ccccc1 (stereo not drawn)	> 50000 nM	IC50 [2]: 12 µM; IC50 [3]: 0.05 µM
Cc1ccccc1S(=O)(=O)N1CCN(C[C@H](C)Nc2ncnc3c(C)csc23)CC1	730 nM	–
CC(CN1CCN(c2ccc(F)cc2)CC1)Nc1nc(C2CC2)nc2ccccc12 (stereo not drawn)	–	IC50 [4]: 1700 nM
CCCCS(=O)(=O)N1CCN(C[C@H](C)Nc2ncnc3c(C)csc23)CC1	6610 nM	–
Cc1cccc(S(=O)(=O)N2CCN(C[C@H](C)Nc3ncnc4c(C)csc34)CC2)c1	310 nM	–
Cc1csc2c(N[C@@H](C)CN3CCN(S(=O)(=O)c4cccc(Cl)c4)CC3)ncnc12	35 nM	–
COc1cc(OC)cc(C(=O)N(CCCc2ccccc2)Cc2ccc(Oc3ccccc3C(=O)O)cc2)c1	> 50000 nM	IC50 [2]: 0.04 µM; IC50 [3]: > 50 µM
Cc1csc2c(N[C@@H](C)CN3CCN(S(=O)(=O)Cc4ccccc4)CC3)ncnc12	1860 nM	–
Cc1csc2c(N[C@@H](C)CN3CCN(S(=O)(=O)c4ccc(Cl)c(Cl)c4)CC3)ncnc12	17 nM	IC50 [2]: > 50 µM; IC50 [3]: > 50 µM; Activity [5]: Dose-dependent effect; Activity (HCT-116): Dose-dependent effect
Cc1ccc(S(=O)(=O)N2CCN(C[C@H](C)Nc3ncnc4c(C)csc34)CC2)cc1	170 nM	–
